Laboratory results taken from ChEMBL document CHEMBL4400550, “Designing Dual Inhibitors of Anaplastic Lymphoma Kinase (ALK) and Bromodomain-4 (BRD4) by Tuning Kinase Selectivity” (J Med Chem, 2019).
Values after ≈ are worked out from the molar mass of the structure shown. Active and inactive are the calls of the source. The rule behind the calls is not given here.

Key:
[1] = biological target: T1, ALK tyrosine kinase receptor (Homo sapiens, UniProt Q9UM73, F1174L); experiment: Displacement of kinase tracer 236 from human N-terminal GST-tagged ALK F1174L mutant (1058 to 1620 residues) after 60 mins by LanthaScreen Eu--kinase binding assay
T1 sequence (Q9UM73 19-1620 F1174L limits assumed): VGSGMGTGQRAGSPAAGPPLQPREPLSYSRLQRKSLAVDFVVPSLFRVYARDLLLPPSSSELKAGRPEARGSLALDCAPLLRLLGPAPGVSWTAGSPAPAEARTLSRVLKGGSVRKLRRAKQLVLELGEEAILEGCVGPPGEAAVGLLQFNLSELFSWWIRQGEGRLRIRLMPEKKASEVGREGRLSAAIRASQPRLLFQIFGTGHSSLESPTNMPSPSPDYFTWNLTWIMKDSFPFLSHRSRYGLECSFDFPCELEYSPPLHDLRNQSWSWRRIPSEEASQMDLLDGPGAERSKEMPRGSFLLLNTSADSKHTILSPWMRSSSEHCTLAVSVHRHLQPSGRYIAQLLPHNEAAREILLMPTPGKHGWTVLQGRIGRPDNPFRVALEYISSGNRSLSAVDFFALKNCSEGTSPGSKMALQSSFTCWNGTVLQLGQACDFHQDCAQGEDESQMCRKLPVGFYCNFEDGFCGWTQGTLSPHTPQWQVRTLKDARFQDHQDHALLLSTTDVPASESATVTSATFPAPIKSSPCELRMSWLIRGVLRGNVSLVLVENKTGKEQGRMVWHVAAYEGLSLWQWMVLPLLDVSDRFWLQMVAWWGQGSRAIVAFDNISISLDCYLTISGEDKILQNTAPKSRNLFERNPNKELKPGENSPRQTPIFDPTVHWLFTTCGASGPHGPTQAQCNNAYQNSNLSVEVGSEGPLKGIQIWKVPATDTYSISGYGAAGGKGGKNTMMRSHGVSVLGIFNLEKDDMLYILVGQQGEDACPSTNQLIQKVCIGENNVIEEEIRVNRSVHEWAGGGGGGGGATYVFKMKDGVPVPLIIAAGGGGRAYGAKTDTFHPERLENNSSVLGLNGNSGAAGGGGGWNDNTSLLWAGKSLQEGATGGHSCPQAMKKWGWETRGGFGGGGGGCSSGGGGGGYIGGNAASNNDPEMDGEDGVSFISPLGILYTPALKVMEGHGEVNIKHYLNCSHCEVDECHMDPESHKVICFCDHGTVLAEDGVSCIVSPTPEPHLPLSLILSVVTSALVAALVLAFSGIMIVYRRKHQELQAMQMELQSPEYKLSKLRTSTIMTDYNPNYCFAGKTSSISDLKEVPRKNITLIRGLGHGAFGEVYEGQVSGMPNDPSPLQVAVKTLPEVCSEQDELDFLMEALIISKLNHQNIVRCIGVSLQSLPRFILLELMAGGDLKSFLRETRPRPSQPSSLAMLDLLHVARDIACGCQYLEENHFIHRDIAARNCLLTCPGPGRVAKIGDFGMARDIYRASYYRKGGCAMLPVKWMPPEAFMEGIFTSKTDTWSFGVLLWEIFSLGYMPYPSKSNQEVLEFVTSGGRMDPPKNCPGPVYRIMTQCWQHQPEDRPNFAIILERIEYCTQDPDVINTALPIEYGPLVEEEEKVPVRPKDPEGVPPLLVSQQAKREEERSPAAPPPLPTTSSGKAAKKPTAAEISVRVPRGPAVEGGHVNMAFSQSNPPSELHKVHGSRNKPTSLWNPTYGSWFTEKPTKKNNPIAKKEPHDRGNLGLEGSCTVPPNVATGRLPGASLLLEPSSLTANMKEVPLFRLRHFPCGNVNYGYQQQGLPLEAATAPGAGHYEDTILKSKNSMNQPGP
Procedure, shortened: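 LanthaScreen Eu binding assay. Mix 5 nM ALK F1174L, 30 nM Kinase Tracer 236 and 2 nM Eu-anti-GST antibody in 50 mM HEPES pH 7.5, 10 mM MgCl2, 1 mM EGTA, 0.01% Brij-35, 1 mM DTT. Compound runs 0.5 nM–100 μM in 1% DMSO. Incubate 60 min at room temperature. Read the 665 nm acceptor/donor emission ratio; fit log(inhibitor) vs ratio with a variable-slope equation.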

[2] = biological target: T2, Bromodomain-containing protein 4 (Homo sapiens, UniProt O60885); experiment: Binding affinity to BRD4 (unknown origin) by isothermal calorimetry
[3] = biological target: T3, Serine/threonine-protein kinase PLK1 (Homo sapiens, UniProt P53350); experiment: Inhibition of PLK1 (unknown origin) using Ser/Thr 16 as substrate after 60 mins by Z-LYTE activity assay
T3 sequence (P53350 whole entry): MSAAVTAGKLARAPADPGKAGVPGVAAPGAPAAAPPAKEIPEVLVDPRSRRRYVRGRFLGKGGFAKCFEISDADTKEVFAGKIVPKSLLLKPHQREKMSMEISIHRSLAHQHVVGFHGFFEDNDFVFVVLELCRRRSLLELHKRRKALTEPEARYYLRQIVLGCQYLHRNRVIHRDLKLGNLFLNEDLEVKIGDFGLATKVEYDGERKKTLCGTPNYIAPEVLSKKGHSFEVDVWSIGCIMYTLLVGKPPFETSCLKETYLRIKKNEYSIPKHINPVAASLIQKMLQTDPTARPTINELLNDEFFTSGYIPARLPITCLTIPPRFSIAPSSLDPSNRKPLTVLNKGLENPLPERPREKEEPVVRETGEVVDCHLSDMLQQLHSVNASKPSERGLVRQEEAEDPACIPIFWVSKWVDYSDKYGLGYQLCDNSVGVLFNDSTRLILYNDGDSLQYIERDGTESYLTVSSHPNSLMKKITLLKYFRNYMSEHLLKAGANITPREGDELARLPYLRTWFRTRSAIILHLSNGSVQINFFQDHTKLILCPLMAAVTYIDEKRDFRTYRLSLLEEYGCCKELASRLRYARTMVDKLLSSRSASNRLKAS

[4] = biological target: T2, Bromodomain-containing protein 4
[5] = biological target: T3, Serine/threonine-protein kinase PLK1; experiment: Inhibition of PLK1 (unknown origin) at 10 nM using Ser/Thr 16 as substrate after 60 mins by Z-LYTE activity assay
Procedure, shortened: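 PLK-1 Z'-LYTE activity assay run externally through the SelectScreen kinase profiling service. Percentage inhibition is measured at 10 nM compound.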

[6] = Solubility of the compound in phosphate buffer at pH 7.4 b HPLC analysis; assay type: physicochemical
Procedure, shortened: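 Solubility measured by in-house HPLC method from phosphate buffer at pH 7.4.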

[7] = Permeability of the compound at pH 7.4 by PAMPA; assay type: ADME; conditions: read-out: permeability
[8] = Partition coefficient, log P of the compound; assay type: physicochemical; conditions: octanol/water
[9] = Lipophilicity, log D of the compound at pH 7.4; assay type: physicochemical; conditions: buffer
[10] = biological target: T4, ALK tyrosine kinase receptor (Homo sapiens, UniProt Q9UM73); experiment: Binding affinity to wild type human ALK (1088 to 1409 residues) expressed in mammalian expression system by kinome scan-based assay
Target sequence in this assay (Q9UM73 whole entry, the tested form may be a part): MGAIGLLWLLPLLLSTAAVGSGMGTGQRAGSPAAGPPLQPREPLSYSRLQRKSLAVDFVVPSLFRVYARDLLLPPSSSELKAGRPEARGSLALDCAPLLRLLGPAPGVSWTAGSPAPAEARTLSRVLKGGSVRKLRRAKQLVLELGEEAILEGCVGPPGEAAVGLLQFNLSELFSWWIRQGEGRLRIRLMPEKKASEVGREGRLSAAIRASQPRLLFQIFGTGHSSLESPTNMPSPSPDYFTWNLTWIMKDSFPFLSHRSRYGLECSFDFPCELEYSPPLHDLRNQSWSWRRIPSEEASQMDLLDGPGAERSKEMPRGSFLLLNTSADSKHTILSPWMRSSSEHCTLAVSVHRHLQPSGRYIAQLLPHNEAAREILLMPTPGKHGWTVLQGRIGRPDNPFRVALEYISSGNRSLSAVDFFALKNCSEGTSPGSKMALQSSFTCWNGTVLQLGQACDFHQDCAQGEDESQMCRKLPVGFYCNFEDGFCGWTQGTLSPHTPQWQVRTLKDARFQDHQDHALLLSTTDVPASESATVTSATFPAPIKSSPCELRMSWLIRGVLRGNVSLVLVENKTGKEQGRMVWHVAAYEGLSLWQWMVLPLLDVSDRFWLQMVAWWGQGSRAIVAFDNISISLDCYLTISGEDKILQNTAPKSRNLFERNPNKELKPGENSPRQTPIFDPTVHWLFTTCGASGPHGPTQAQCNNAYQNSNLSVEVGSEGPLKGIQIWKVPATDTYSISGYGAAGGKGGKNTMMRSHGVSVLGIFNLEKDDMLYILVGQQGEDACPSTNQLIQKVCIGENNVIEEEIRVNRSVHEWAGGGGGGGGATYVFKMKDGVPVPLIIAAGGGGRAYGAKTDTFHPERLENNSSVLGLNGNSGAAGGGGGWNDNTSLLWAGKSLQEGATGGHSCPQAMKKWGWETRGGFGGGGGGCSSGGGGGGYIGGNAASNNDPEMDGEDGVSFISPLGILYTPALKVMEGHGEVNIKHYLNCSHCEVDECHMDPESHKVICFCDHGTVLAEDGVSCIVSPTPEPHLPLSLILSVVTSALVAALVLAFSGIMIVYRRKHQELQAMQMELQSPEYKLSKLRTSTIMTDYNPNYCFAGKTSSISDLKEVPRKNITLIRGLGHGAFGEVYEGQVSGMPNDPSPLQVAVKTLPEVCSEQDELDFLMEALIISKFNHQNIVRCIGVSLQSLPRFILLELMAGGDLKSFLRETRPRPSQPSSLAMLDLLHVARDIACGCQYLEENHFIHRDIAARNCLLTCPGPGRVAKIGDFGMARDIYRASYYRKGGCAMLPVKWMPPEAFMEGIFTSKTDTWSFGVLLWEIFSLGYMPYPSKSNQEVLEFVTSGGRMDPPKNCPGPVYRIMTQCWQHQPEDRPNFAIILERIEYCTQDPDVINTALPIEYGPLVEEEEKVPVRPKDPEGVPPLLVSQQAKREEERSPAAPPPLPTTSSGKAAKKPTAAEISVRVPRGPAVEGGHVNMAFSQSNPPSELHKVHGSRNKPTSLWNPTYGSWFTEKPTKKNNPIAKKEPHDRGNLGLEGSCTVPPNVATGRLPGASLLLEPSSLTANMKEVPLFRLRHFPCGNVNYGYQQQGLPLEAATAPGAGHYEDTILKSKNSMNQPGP

[11] = biological target: T5, Insulin receptor (Homo sapiens, UniProt P06213); experiment: Binding affinity to human INSR (997 to 1318 residues) expressed in mammalian expression system by kinome scan-based assay
[12] = biological target: T3, Serine/threonine-protein kinase PLK1; experiment: Binding affinity to human PLK1 (33 to 325 residues) expressed in mammalian expression system by kinome scan-based assay
[13] = biological target: T6, Serine/threonine-protein kinase PLK3 (Homo sapiens, UniProt Q9H4B4); experiment: Binding affinity to human PLK3 (42 to 334 residues) expressed in mammalian expression system by kinome scan-based assay
Target sequence in this assay (Q9H4B4 whole entry, the tested form may be a part): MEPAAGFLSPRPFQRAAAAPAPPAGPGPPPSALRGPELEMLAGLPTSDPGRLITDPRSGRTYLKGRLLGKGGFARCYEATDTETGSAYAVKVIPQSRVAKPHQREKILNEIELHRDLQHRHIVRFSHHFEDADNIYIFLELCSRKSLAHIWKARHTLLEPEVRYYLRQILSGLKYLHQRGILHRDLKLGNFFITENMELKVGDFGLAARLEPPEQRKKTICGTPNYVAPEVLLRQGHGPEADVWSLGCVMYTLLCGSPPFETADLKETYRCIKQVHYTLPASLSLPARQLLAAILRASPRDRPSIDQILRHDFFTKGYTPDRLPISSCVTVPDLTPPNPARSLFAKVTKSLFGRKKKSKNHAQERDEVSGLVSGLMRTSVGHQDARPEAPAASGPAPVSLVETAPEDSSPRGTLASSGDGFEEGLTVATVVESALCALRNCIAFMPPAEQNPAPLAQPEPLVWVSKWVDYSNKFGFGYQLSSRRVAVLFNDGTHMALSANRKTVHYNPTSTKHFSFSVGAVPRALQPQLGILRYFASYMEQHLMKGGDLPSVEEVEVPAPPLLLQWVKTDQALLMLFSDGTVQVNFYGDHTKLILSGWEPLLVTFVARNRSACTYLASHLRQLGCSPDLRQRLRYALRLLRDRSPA

[14] = biological target: T1, ALK tyrosine kinase receptor; experiment: Binding affinity to human ALK F1174L mutant (1088 to 1409 residues) expressed in mammalian expression system by kinome scan-based assay
[15] = biological target: T4, ALK tyrosine kinase receptor; experiment: Binding affinity to wild type human ALK (1088 to 1409 residues) expressed in mammalian expression system assessed as unbound protein level at 1 uM by kinome scan-based assay
Procedure, shortened: (§1)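 Single-point KINOMEscan (scanEDGE) competition binding at 1 μM compound. Read-out is %Ctrl, with DMSO set as 100%Ctrl; lower values mean stronger binding.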
Target sequence in this assay (Q9UM73 19-1620 limits assumed): as the sequence (Q9UM73 19-1620 F1174L limits assumed) above, with L1156F counted along it

[16] = biological target: T5, Insulin receptor; experiment: Binding affinity to human INSR (997 to 1318 residues) expressed in mammalian expression system assessed as unbound protein level at 1 uM by kinome scan-based assay; procedure, shortened: as §1
[17] = biological target: T3, Serine/threonine-protein kinase PLK1; experiment: Binding affinity to human PLK1 (33 to 325 residues) expressed in mammalian expression system assessed as unbound protein level at 1 uM by kinome scan-based assay; procedure, shortened: as §1
[18] = biological target: T6, Serine/threonine-protein kinase PLK3; experiment: Binding affinity to human PLK3 (42 to 334 residues) expressed in mammalian expression system assessed as unbound protein level at 1 uM by kinome scan-based assay; procedure, shortened: as §1
Target sequence in this assay (Q9H4B4 whole entry, looked up, the tested form may be a part): as the sequence (Q9H4B4 whole entry, the tested form may be a part) above

[19] = biological target: T1, ALK tyrosine kinase receptor; experiment: Inhibition of ALK F1174L mutant auto-phosphorylation in human Kelly cells after 3 hrs by MSD assay; assay type: cell-based
[20] = biological target: T2, Bromodomain-containing protein 4; experiment: Inhibition of full-length C-terminal NanoLuc-tagged BRD4 BD1 (unknown origin) expressed in human HEK293 cells after 2 hrs by NanoBRET target engagement assay; assay type: cell-based
[21] = biological target: T4, ALK tyrosine kinase receptor; experiment: Inhibition of full-length C-terminal NanoLuc-tagged ALK (unknown origin) expressed in human HEK293 cells after 2 hrs by NanoBRET target engagement assay; assay type: cell-based
Target sequence in this assay (Q9UM73 whole entry, the tested form may be a part): as the sequence (Q9UM73 whole entry, the tested form may be a part) above

[22] = tested on: HeLa; experiment: Induction of cell cycle arrest in human HeLa cells at 4 to 10 uM after 24 hrs by propidium iodide-staining based flow cytometry; assay type: functional
[23] = species: Homo sapiens; experiment: Selectivity ratio of IC50 for PLK1 (unknown origin) to IC50 for human N-terminal GST-tagged ALK F1174L mutant (1058 to 1620 residues)
[24] = species: Homo sapiens; experiment: Selectivity ratio of IC50 for PLK1 in human HeLa cells to IC50 for human N-terminal GST-tagged ALK F1174L mutant (1058 to 1620 residues); assay type: cell-based

Compound	IC50 [1] [nM]	Kd [2] [nM]	IC50 [3] [nM]	deltaTm [4] [K]	further results
CCOc1cc(C(=O)NC2CCN(C)CC2)ccc1Nc1ncc2c(n1)N(Cc1ccccc1)[C@H](CC)C(=O)N2C	440	69	84	4.1	
CCOc1cc(C2CCN(C)CC2)ccc1Nc1ncc2c(n1)N(Cc1cccc(Cl)c1)[C@H](CC)C(=O)N2C	210	130	540	6.2	
CCOc1cc(C(=O)NC2CCN(C)CC2)ccc1Nc1ncc2c(n1)N(C1CCCC1)[C@H](CC)C(=O)N2C	380	81	12	6	
CC[C@@H]1C(=O)N(C)c2cnc(Nc3ccc(C4CCN(C)CC4)cc3OC)nc2N1C1CCCC1	290	80	9.9	5.4	
CC[C@@H]1C(=O)N(C)c2cnc(Nc3ccc(C(=O)NC4CCN(C)CC4)cc3OCC(C)C)nc2N1C1CCCC1	1700	73		7.2	inhibition [5]: 43%
CCOc1cc(C2CCN(C)CC2)ccc1Nc1ncc2c(n1)N(Cc1ccccc1Br)[C@H](CC)C(=O)N2C	150			2.9	
CCOc1cc(C(=O)NC2CCN(C)CC2)ccc1Nc1ncc2c(n1)N(Cc1cccc(Br)c1)[C@H](CC)C(=O)N2C	490	73	110	6.7	
CCOc1cc(C2CCN(C)CC2)ccc1Nc1ncc2c(n1)N(Cc1ccc(Br)cc1)[C@H](CC)C(=O)N2C	680			5.8	
CCOc1cc(C2CCN(C)CC2)ccc1Nc1ncc2c(n1)N(Cc1scnc1C)[C@H](CC)C(=O)N2C	370			4.6	
CCOc1cc(C(=O)NC2CCN(C)CC2)ccc1Nc1ncc2c(n1)N(C1CCCC1)CC(=O)N2C	520			0.2	inhibition [5]: 32%
CCOc1cc(C2CCN(C)CC2)ccc1Nc1ncc2c(n1)N(Cc1cc(C)cs1)[C@H](CC)C(=O)N2C	17	44	125	7.1	solubility [6]: 90 µM (≈ 48.1 µg/mL); Papp [7]: 49 ×10⁻⁶ cm/s; logP [8]: 6.1; logD [9]: 4.2; Kd [10]: 89 nM; Kd [11]: 190 nM; Kd [12]: 11 nM; Kd [13]: 160 nM; Kd [14]: 23 nM; Activity [15]: 7.1%; Activity [16]: 25%; Activity [17]: 1%; Activity [18]: 25%; IC50 [19]: 1500 nM; IC50 [20]: 260 nM; IC50 [21]: 470 nM; Activity [22]: Active; Ratio IC50 [23]: 7; Ratio [24]: > 10
CCOc1cc(C2CCN(C)CC2)ccc1Nc1ncc2c(n1)N(Cc1cccc(Br)c1)[C@H](CC)C(=O)N2C	290	120	540	5	
CCOc1cc(C2CCN(C)CC2)ccc1Nc1ncc2c(n1)N(Cc1ccccc1)[C@H](CC)C(=O)N2C	85	54	290	4.7	IC50 [20]: 540 nM; IC50 [21]: 1640 nM
CCOc1cc(C(=O)NC2CCN(C)CC2)ccc1Nc1ncc2c(n1)N(C1CCCC1)[C@@H](CC)C(=O)N2C	3400			-0.2	inhibition [5]: 19%
CCOc1cc(C2CCN(C)CC2)ccc1Nc1ncc2c(n1)N(Cc1sccc1C)[C@H](CC)C(=O)N2C	63	63	68	5.4	IC50 [20]: 310 nM; IC50 [21]: 1020 nM
CCOc1cc(C2CCN(C)CC2)ccc1Nc1ncc2c(n1)N(Cc1cccc(C#N)c1)[C@H](CC)C(=O)N2C	370	78	1800	4.8	
CCOc1cc(C2CCN(C)CC2)ccc1Nc1ncc2c(n1)N(Cc1cccc(OC)c1)[C@H](CC)C(=O)N2C	350			5.1	
CCOc1cc(C2CCN(C)CC2)ccc1Nc1ncc2c(n1)N(Cc1ccc(C)s1)[C@H](CC)C(=O)N2C	220			8.3	
